Activity calls are given as the source filed them. The calls are words filed in the database; no cut-off is given here.
Key:
[1] = Cytotoxicity against rat L6 cells assessed as cell viability at 50 to 250 uM incubated for 24 hrs by MTT assay relative to control; assay type: toxicity, cell-based; details: dose 50-250 µM, read-out: Activity
How it was run: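 Rat L6 myoblasts, 2 × 10^4 cells per mL, allowed to attach, then exposed for 24 h to five concentrations (50–250 μM) from DMSO stocks; 0.1% DMSO as negative control. MTT at 0.5 mg mL−1 added for 4 h, formazan dissolved in DMSO, absorbance read at 570 nm. Viability calculated against control. Triplicate wells, three independent experiments.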

[2] = tested on: L6; assay: Upregulation of IRS-1 expression in insulin resistant myotube differentiated rat L6 cells at 1 to 2 uM incubated for 24 hrs by qRT-PCR analysis; assay type: functional, cell-based; details: dose 1-2 µM
How it was run: (§1)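 L6 myoblasts differentiated to myotubes in DMEM with 2% horse serum for 7 days, 2 × 10^4 cells per well. Insulin resistance induced in three steps: 25 mM glucose plus insulin for 24 h, then 5 mM glucose without insulin for 5 h, then insulin for 30 min. Compounds in DMEM with 2% inactivated FBS for 24 h. qPCR normalized to geometric mean of β-actin and γ-actin. Mean ± SEM, one-way ANOVA with Duncan test.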

[3] = tested on: Soleus muscle; assay: Upregulation of IRS-1 expression in insulin resistant Sprague-Dawley rat soleus muscle at 1 to 2 uM incubated for 24 hrs by qRT-PCR analysis; assay type: functional, tissue-based; details: dose 1-2 µM
How it was run: (§2)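 Isolated rat soleus muscle in gassed (95% O2–5% CO2) Krebs–Henseleit buffer. Insulin resistance induced in four steps: KHB with 0.1% BSA and 1 mM pyruvate for 24 h at 37 °C, then high glucose/insulin for 24 h, then 25 mM glucose for 5 h, then insulin for 30 min. Tissue then exposed in KHB for 24 h. qPCR normalized to β-/γ-actin geometric mean. Mean ± SEM, ANOVA/Duncan.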

[4] = tested on: L6; assay: Upregulation of PI3K expression in insulin resistant myotube differentiated rat L6 cells at 1 to 2 uM incubated for 24 hrs by qRT-PCR analysis; assay type: functional, cell-based; details: dose 1-2 µM; how it was run: as §1
[5] = tested on: Soleus muscle; assay: Upregulation of PI3K expression in insulin resistant Sprague-Dawley rat soleus muscle at 1 to 2 uM incubated for 24 hrs by qRT-PCR analysis; assay type: functional, tissue-based; details: dose 1-2 µM; how it was run: as §2
[6] = tested on: L6; assay: Downregulation of PKC-alpha expression in insulin resistant myotube differentiated rat L6 cells at 1 to 2 uM incubated for 24 hrs by qRT-PCR analysis; assay type: functional, cell-based; details: dose 1-2 µM; how it was run: as §1
[7] = tested on: Soleus muscle; assay: Downregulation of PKC-alpha expression in insulin resistant Sprague-Dawley rat soleus muscle at 1 to 2 uM incubated for 24 hrs by qRT-PCR analysis; assay type: functional, tissue-based; details: dose 1-2 µM; how it was run: as §2
[8] = tested on: L6; assay: Upregulation of PKB/AKT2 expression in insulin resistant myotube differentiated rat L6 cells at 2 uM incubated for 24 hrs by qRT-PCR analysis; assay type: functional, cell-based; how it was run: as §1
[9] = tested on: Soleus muscle; assay: Upregulation of PKB/AKT2 insulin resistant Sprague-Dawley rat soleus muscle at 2 uM incubated for 24 hrs by qRT-PCR analysis; assay type: functional, tissue-based; how it was run: as §2
[10] = tested on: L6; assay: Upregulation of GLUT4 expression in insulin resistant myotube differentiated rat L6 cells at 1 to 2 uM incubated for 24 hrs by qRT-PCR analysis; assay type: functional, cell-based; details: dose 1-2 µM; how it was run: as §1
[11] = tested on: Soleus muscle; assay: Upregulation of GLUT4 expression in insulin resistant Sprague-Dawley rat soleus muscle at 1 to 2 uM incubated for 24 hrs by qRT-PCR analysis; assay type: functional, tissue-based; details: dose 1-2 µM; how it was run: as §2
[12] = tested on: L6; assay: Upregulation of IRS-1 expression in insulin resistant myotube differentiated rat L6 cells incubated for 24 hrs by qRT-PCR analysis; assay type: functional, cell-based; how it was run: as §1
[13] = tested on: Soleus muscle; assay: Upregulation of PI3K expression in insulin resistant Sprague-Dawley rat soleus muscle incubated for 24 hrs by qRT-PCR analysis; assay type: functional, tissue-based; how it was run: as §2
[14] = tested on: L6; assay: Downregulation of PKC-alpha expression in insulin resistant myotube differentiated rat L6 cells incubated for 24 hrs by qRT-PCR analysis; assay type: functional, cell-based; how it was run: as §1
[15] = tested on: Soleus muscle; assay: Downregulation of PKC-alpha expression in insulin resistant Sprague-Dawley rat soleus muscle incubated for 24 hrs by qRT-PCR analysis; assay type: functional, tissue-based; how it was run: as §2
[16] = tested on: L6; assay: Upregulation of PKB/AKT2 expression in insulin resistant myotube differentiated rat L6 cells incubated for 24 hrs by qRT-PCR analysis; assay type: functional, cell-based; how it was run: as §1
[17] = tested on: L6; assay: Upregulation of GLUT4 expression in insulin resistant myotube differentiated rat L6 cells incubated for 24 hrs by qRT-PCR analysis; assay type: functional, cell-based; how it was run: as §1
[18] = tested on: Soleus muscle; assay: Upregulation of GLUT4 expression in insulin resistant Sprague-Dawley rat soleus muscle incubated for 24 hrs by qRT-PCR analysis; assay type: functional, tissue-based; how it was run: as §2

Row | SMILES | viability at 24 h, up to 250 µM [1] [%] | Activity [2] | Activity [3] | Activity [4] | Activity [5] | Activity [6] | Activity [7] | Activity [8] | Activity [9] | Activity [10] | Activity [11] | Activity [12] | Activity [13] | Activity [14] | Activity [15] | Activity [16] | Activity [17] | Activity [18]
1 | CC(=O)OC[C@H]1OC(OC(C)=O)[C@H](NC(=O)NS(=O)(=O)c2ccccc2)[C@@H](OC(C)=O)[C@@H]1OC(C)=O (some centres undefined) | 50 | Active | Active | Active | Active | Active | Active | Active | Active | Active | Active |  |  |  |  |  |  | 
2 | CN(C)C(=N)NC(=N)N |  |  |  |  |  |  |  |  |  |  |  | Active | Active | Active | Active | Active | Active | Active
3 | CCC1=C(C)CN(C(=O)NCCc2ccc(S(=O)(=O)NC(=O)N[C@H]3CC[C@H](C)CC3)cc2)C1=O |  |  |  |  |  |  |  |  |  |  |  | Active | Active | Active | Active | Active |  | Active
4 | O=C(N[C@H]1C(O)O[C@H](CO)[C@@H](O)[C@@H]1O)NS(=O)(=O)c1ccc(Cl)cc1 (some centres undefined) | 50 | Active | Active | Active | Active | Active | Active | Active | Active | Active | Active |  |  |  |  |  |  | 
5 | Cc1ccc(S(=O)(=O)NC(=O)N[C@H]2C(O)O[C@H](CO)[C@@H](O)[C@@H]2O)cc1 (some centres undefined) | 50 | Active | Active | Active | Active | Active | Active | Active | Active | Active | Active |  |  |  |  |  |  | 
6 | CC(=O)OC[C@H]1OC(OC(C)=O)[C@H](NC(=O)NS(=O)(=O)c2ccc(Cl)cc2)[C@@H](OC(C)=O)[C@@H]1OC(C)=O (some centres undefined) | 50 | Active | Active | Active | Active | Active | Active | Active | Active | Active | Active |  |  |  |  |  |  | 
7 | CC(=O)OC[C@H]1OC(OC(C)=O)[C@H](NC(=O)NS(=O)(=O)c2ccc(C)cc2)[C@@H](OC(C)=O)[C@@H]1OC(C)=O (some centres undefined) | 50 | Active | Active | Active | Active | Active | Active | Active | Active | Active | Active |  |  |  |  |  |  | 
8 | O=C(N[C@H]1C(O)O[C@H](CO)[C@@H](O)[C@@H]1O)NS(=O)(=O)c1ccccc1 (some centres undefined) | < 50 | Active | Active | Active | Active | Active | Active | Active | Active | Active | Active |  |  |  |  |  |  | 

Reference: ChEMBL document CHEMBL5376017, “Glucosamine substituted sulfonylureas: IRS-PI3K-PKC-AKT-GLUT4 insulin signalling pathway intriguing agent” (RSC Med Chem, 2024)
